Results from different studies.
Lines come from different studies, so protocols differ.
Target: Myosin light chain kinase 2, skeletal/cardiac muscle (MYLK2, Homo sapiens, UniProt Q9H1R3)
Tested at: 1 µM

CNC(=O)[C@@H]1CC[C@@H](n2c(-c3ccc4cnccc4c3)nc3ccc(C(=O)NCc4cccc(C(N)=O)c4)cc32)C1
remaining binding (binding; competition with immobilised ligand): 100%

CCC(=O)N[C@@H]1CC[C@H](C(=O)N(C)c2ccc(-c3nc4ccccc4o3)cc2)C1
remaining binding (cell-free assay; competition with immobilised ligand): 79%

CN(c1nccc(-c2cnn3ncccc23)n1)C1CC1
remaining binding (binding): 100%

COc1cnc(Nc2cccc(S(N)(=O)=O)c2)nc1N1CCN(c2ccccc2)C(=O)C1
remaining binding (binding; competition with immobilised ligand): 100%

Cc1cnc(Nc2ccc(C(=O)N3CCC(N4CCCC4)CC3)cc2)nc1-c1cc2ccccc2s1
remaining binding (binding; competition with immobilised ligand): 1.8%

CNCc1ccccc1-c1csc([C@H](C)Nc2nc(C)nc3cc(OC)c(OC)cc23)c1
remaining binding (cell-free assay; competition with immobilised ligand): 100%

O=C(Nc1c[nH]nc1C(=O)NC1CCNCC1)c1cc(F)cc(F)c1
remaining binding (binding; competition with immobilised ligand): 88%

CCN1CCN(Cc2ccc(C(=O)Nc3ccc(C)c(Oc4ccc5c(c4)CC(=O)N5)c3)cc2C(F)(F)F)CC1
remaining binding (binding; competition with immobilised ligand): 100%

C=CC(=O)N1CCC(C(=O)NCC(=O)N2CCN(c3nc(-c4cnc(N)nc4C(F)F)nc(N4CCOCC4)n3)CC2)CC1
remaining binding (binding; competition with immobilised ligand): 97%

O=C(N1CCS(=O)(=O)CC1)N1C[C@H](c2ccc(OC(F)(F)F)cc2)C[C@H](c2nc(C3CC3)no2)C1
remaining binding (cell-free assay; competition with immobilised ligand): 100%

COc1ccnn2ncc(-c3ccnc(N(C)C)n3)c12
remaining binding (binding): 96%

O=C(NCCCN1CCOCC1)c1ccc(Nc2ncc(Cl)c(-c3ccc(Cl)s3)n2)cc1
remaining binding (binding; competition with immobilised ligand): 12%

CC1CCCN1c1nccc(-c2cnn3ncccc23)n1 (centres unmarked)
remaining binding (binding): 100%

O=C(NCCCN1CCOCC1)c1ccc(Nc2nccc(-c3cc4ccccc4s3)n2)cc1
remaining binding (binding; competition with immobilised ligand): 9.1%

COc1ccc2cc(OCC3(C(=O)O)CN(C(=O)c4ccc(F)cc4)C3)ccc2c1
remaining binding (cell-free assay; competition with immobilised ligand): 100%

N[C@@H]1CCN(c2nccc(-c3cnn4ncccc34)n2)C1
remaining binding (binding): 98%

CC(=O)C1=C(C)N(c2cccc(C(F)(F)F)c2)C(=O)N[C@@H]1c1ccc(C#N)nc1
remaining binding (cell-free assay; competition with immobilised ligand): 100%

C[C@@H]1CCN(c2nccc(-c3cnn4ncccc34)n2)C1
remaining binding (binding): 86%

CS(=O)(=O)c1cc(C2(NC(=O)c3cncc4c3cnn4-c3ccc(F)cc3)CC2)ccn1
remaining binding (cell-free assay; competition with immobilised ligand): 100%

CN(CCCC(F)(F)F)c1nccc(-c2cnn3ncccc23)n1
remaining binding (binding): 98%
